NPY-Y2 PAM-ag: potentiators or agonists of human neuropeptide Y receptor Y2. P49146. cells expressing NPY-Y2, potentiator/agonist read-out. activation, % at 3.6 µM. 220,000 tested, 0.45% active. AID 1359; in the data active = activation above about 27%;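 note: cells stimulated with NPY near EC25 plus isoproterenol at EC100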
Furin inh: inhibitors of human furin. P09958. AID 463115. 220,000 tested, 0.061% active. purified furin, fluorogenic substrate cleavage. inhibition, % at 20 µM or 30 µM; in the data active = inhibition above about 25%
NPY-Y2 antag: antagonists of human neuropeptide Y receptor Y2. 140,000 tested, 0.99% active. inhibition, % at 2.7 µM. P49146. NPY-Y2 expressing cells, antagonist mode; in the data active = inhibition above about 17%
KCC2 mod: KCC2 (human) Cl- transport modulation. KCC2 cells, thallium flux FluoZin-2 fluorescence. AID 1456. B-score of Tl+ flux slope (higher = more flux/activation; lower = inhibition) at 10 µM. 190,000 tested, 2.2% active. Q9H2X9;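 active = thallium flux slope and its plate-corrected score both differing from the plate sample mean at a set confidence after two filtering rounds, in either direction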;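 note: slope of fluorescence scaled to starting intensity during 10 to 20 s after thallium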
Target sequence (Q9H2X9 whole entry, looked up): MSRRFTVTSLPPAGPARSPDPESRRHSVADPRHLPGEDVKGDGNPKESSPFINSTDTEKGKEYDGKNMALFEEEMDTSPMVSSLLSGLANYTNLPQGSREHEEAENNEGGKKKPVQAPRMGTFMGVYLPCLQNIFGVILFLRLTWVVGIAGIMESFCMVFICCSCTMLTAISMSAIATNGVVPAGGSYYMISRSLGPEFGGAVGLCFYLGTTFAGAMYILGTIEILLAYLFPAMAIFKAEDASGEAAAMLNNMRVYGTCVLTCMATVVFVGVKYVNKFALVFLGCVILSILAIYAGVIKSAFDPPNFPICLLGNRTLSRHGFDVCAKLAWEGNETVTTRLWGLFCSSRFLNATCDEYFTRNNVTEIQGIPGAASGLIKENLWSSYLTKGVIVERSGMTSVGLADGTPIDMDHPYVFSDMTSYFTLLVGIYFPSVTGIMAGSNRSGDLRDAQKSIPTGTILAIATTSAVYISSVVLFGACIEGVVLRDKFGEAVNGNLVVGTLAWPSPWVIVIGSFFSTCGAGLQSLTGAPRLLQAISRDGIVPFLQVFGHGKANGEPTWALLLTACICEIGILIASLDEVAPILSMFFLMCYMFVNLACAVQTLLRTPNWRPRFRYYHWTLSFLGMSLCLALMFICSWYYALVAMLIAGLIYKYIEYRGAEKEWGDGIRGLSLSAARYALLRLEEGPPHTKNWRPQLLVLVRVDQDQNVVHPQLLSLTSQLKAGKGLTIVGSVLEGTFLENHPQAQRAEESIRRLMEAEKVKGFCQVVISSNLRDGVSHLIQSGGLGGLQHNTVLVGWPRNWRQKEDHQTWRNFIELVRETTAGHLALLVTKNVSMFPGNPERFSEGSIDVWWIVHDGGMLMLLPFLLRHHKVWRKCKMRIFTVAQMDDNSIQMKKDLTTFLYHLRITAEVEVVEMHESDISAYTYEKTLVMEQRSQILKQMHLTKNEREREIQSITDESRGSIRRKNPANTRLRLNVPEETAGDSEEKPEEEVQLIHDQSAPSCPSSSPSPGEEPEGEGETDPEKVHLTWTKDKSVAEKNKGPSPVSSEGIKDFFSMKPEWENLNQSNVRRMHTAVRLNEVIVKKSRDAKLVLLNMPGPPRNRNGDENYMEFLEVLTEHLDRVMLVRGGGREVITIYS
NPY Y1 blocker: NPY-Y1 (human) receptor antagonism. HEK293-CNG Y1 cells, membrane potential fluorescence; NPY at EC95, then isoproterenol. inhibition, % at 3.6 µM. 200,000 tested, 1% active. P25929;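 active = inhibition above the campaign mean inhibition of all tested compounds plus 3 SD, cut at about 20% in these data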
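Material: Y1- and CNG-channel-expressing HEK293 cells / Probe or stimulus: NPY 25 nM then isoproterenol 1 µM plus Ro 20-1724 25 µM / Doses: 3.6 µM single dose, DMSO 0.4% / Schedule: compound incubation 1 h at room temperature, readout 45 min post-stimulation / Signal: membrane potential fluorescence / Benchmarks: isoproterenol-only wells as full block versus NPY-plus-isoproterenol wells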
NPY1 pot ag: potentiates or activates human NPY-Y1 receptor. P25929. NPY-Y1 expressing cells, potentiator/agonist activation. activation, % at 3.6 µM. 220,000 tested, 0.37% active. AID 1304; in the data active = activation above about 33%, passing the limit was not always enough;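 note: cells stimulated with NPY at EC10 then isoproterenol at EC100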
KCC2 secondary: confirmation of human KCC2 transport modulators; HEK293-KCC2, thallium flux, FluoZin2 fluorescence; active compounds read high; normalised thallium flux (F/F0 slope) at 10 µM; 3,700 tested, 15% active; AID 1713; shares compounds with KCC2 mod;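 active = thallium flux slope above the same plate's solvent-only control mean plus 3 SD; inconclusive = the two replicate wells disagree; inactive = no significant difference from solvent-only control wells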
KCC2 bumet counter: thallium flux persisting under bumetanide in KCC2 cells, counter-screen secondary assay. 3,700 tested, 49% active. normalized thallium flux at 10 µM. HEK293-KCC2 + bumetanide/ouabain, thallium flux FluoZin2; active compounds read high. shares compounds with KCC2 mod;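 active = thallium entry rate above the same plate's blocked-transporter control wells by more than 3 SD; inconclusive = the two repeat wells disagree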;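 note: raw slope of fluorescence over initial fluorescence between 10 and 20 s after thallium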
KCC2 sec2: confirmation of human KCC2 transport modulators; AID 1715; shares compounds with KCC2 mod; HEK293-KCC2, thallium flux FluoZin2 fluorescence; actives lie on both sides; F/F0 rise rate, 10–20 s post-thallium; normalized thallium flux at 10 µM; 3,700 tested, 23% active;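 active = thallium flux slope more than 3 SD above or below the plate's solvent-only control mean, mostly below; inconclusive = the two repeat wells disagreed; inactive = no significant shift from solvent-only controls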
HEK counter1: acts in parental HEK cells, KCC2 counter-screen. 3,700 tested, 46% active. shares compounds with KCC2 mod. AID 1716. thallium flux rate (normalised fluorescence) at 10 µM. HEK293 parental cells, thallium flux FluoZin2, ouabain; baseline-ratio fluorescence slope, 10–20 s after thallium;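 active = thallium flux rate significantly above the same plate's solvent-only control wells, beyond their mean plus 3 SD; inconclusive = the two replicate wells gave conflicting results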
KCC2 ouabain: KCC2 (human) modulation, ouabain retest. raw Tl+ flux slope (below DMSO = inhibition, above = activation) at 10 µM. 3,700 tested, 48% active. HEK293-KCC2, thallium flux FluoZin2 fluorescence; bidirectional: low = inhibitor, high = activator. shares compounds with KCC2 mod. AID 1717;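 active = thallium flux slope beyond 3 SD from same-plate DMSO control mean in most replicates, usually higher, sometimes lower; inconclusive = repeat tests gave conflicting results; inactive = no significant difference from controls in most replicates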;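 note: slope of initial-normalized fluorescence between seconds 10 and 20 after thallium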
HEK293 Tl flux2: parental HEK flux effect, counter-screen 2 | shares compounds with KCC2 mod | HEK293 parental, thallium flux FluoZin-2 fluorescence slope | thallium flux slope at 10 µM | 3,700 tested, 33% active;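 active = thallium flux slope above the same plate's solvent-control mean plus 3 SD in both duplicate wells; inconclusive = duplicate wells that disagreed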;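 note: run without ouabain in cells lacking the KCC2 cotransporter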
A number is an active result; . = inactive; ? = inconclusive; / = not tested or not shown. Compounds with a hit are over-represented: about 3.7% of the library has one in this group of screens.

SMILES	NPY-Y2 PAM-ag	Furin inh	NPY-Y2 antag	KCC2 mod	NPY Y1 blocker	NPY1 pot ag	KCC2 secondary	KCC2 bumet counter	KCC2 sec2	HEK counter1	KCC2 ouabain	HEK293 Tl flux2
O=C(CCn1c(=O)c2ccccc2n(Cc2cccc([N+](=O)[O-])c2)c1=O)N1CCc2ccccc2C1	.	.	.	-3.1	.	.	.	.	.	.	0.018	.
CC(C)Cn1c(SCC(=O)Nc2cccc(S(N)(=O)=O)c2)nc2ccccc2c1=O	.	.	/	5.7	.	.	.	0.018	.	0.0095	?	0.011
Cc1nc2c(c(=O)n1CCC1=CCCCC1)c1nc3ccccc3nc1n2/N=C/c1ccco1	.	.	.	-5.8	.	.	.	.	.	.	.	.
O=C1CC(c2nc3ccccc3[nH]2)CN1Cc1ccccc1 (stereo unspecified)	.	.	.	-3.4	.	.	0.012	?	.	.	.	.
S=c1[nH]nc(-c2cccc(Cl)c2)n1/N=C/c1ccco1	.	.	/	14	/	.	?	0.021	.	0.018	0.031	.
Cc1ccc(/C=C/C(=O)C2C(=O)c3ccccc3C2=O)cc1	.	.	.	/	.	.	.	0.067	0.063	0.092	0.072	0.054
N#CC1=C(S)N(c2ccccc2)C2(CCCCC2)NC1=O	.	.	.	.	.	.	/	/	/	/	/	/
COc1ccc(S(=O)(=O)N2C(=O)/C(=C3\SC(N)=NC3=O)c3ccccc32)cc1	.	.	/	/	/	.	/	/	/	/	/	/
O=C(NC(=S)N1CCN(C/C=C/c2ccccc2)CC1)c1ccc(Cl)nc1	.	.	/	68	/	.	.	0.08	0.063	0.056	0.067	0.054
C/C(=N\NC(=S)Nc1ccc(C)c(C)c1)c1ccc(N2CCOCC2)cc1	.	.	.	5	.	.	.	0.033	.	0.015	.	.
Cc1ccsc1/C=C/c1ccc2cccc(O)c2n1	.	.	.	.	.	.	/	/	/	/	/	/
COc1ccc(NC(=O)[C@@H](NC(=O)c2ccccc2F)C(C)C)cc1S(=O)(=O)N1CCOCC1	.	.	/	.	.	.	/	/	/	/	/	/
CCCNC(=O)c1ccccc1NC(=O)c1ccccc1N(C)S(C)(=O)=O	.	.	.	.	.	.	/	/	/	/	/	/
CC(C)Oc1ccc(/C(O)=C2/C(=O)C(=O)N(CCN(C)C)C2c2ccco2)cc1 (stereo unspecified)	.	.	.	/	.	.	/	/	/	/	/	/
O=C(Nc1nnc(C(F)(F)F)s1)C1COc2ccccc2O1 (stereo unspecified)	.	.	.	-3.79	.	.	.	.	.	.	.	.
Cc1cccc(C(=O)NNC(=O)c2cccc(C)c2)c1	.	.	.	.	.	.	/	/	/	/	/	/
COc1ccc(C2/C=C\CN(C(=O)CC(C)C)CC(=O)N2Cc2ccc(F)cc2)cc1 (stereo unspecified)	/	.	/	-3	/	/	.	.	0.025	0.0059	.	.
COc1ccc(OC)c2sc(NNC(=O)C3COc4ccccc4O3)nc12 (stereo unspecified)	.	.	/	/	.	.	/	/	/	/	/	/
COc1cccc(/C=N/NC(=S)NC2CC3CCC2C3)c1OC (stereo unspecified)	.	.	/	/	/	.	/	/	/	/	/	/
O=C(NC1CC1)c1cc2c(s1)-c1ccccc1OC2	.	.	.	/	.	.	.	.	.	.	0.017	.
CCN1CCc2c(OCc3ccc(C)cc3)cccc2C1=O	.	.	/	.	.	.	/	/	/	/	/	/
CC(C)NC(=O)C1CCN(C(=O)c2cc3sccc3n2Cc2ccc(F)cc2)CC1	.	.	.	.	.	.	/	/	/	/	/	/

Bioassay records deposited in PubChem by several laboratories.
